# Experimental data pooled from the literature.
# Lines come from different studies, so protocols differ.
# Target: Ribosomal protein S6 kinase beta-1 (RPS6KB1, Homo sapiens, UniProt P23443)
Structure (SMILES),assay,setting,endpoint,result
C[C@H]1CC[C@H](n2c3cnccc3c3cnc(Nc4ccc5c(n4)CCN(C(=O)CO)C5)nc32)CC1,cell-free assay,1 µM,remaining signal,78%
CO[C@@H]1[C@H](N(C)C(=O)c2ccccc2)C[C@H]2O[C@]1(C)n1c3ccccc3c3c4c(c5c6ccccc6n2c5c31)C(=O)NC4,"enzyme activity, inhibitor",1 µM,inhibition,36%
COc1ccc2oc(-c3ccc4nc(N)oc4c3)c/c(=N\c3ccccc3NC(=O)CCN)c2c1,binding,1 µM,remaining binding,98%
Cc1ccc(NC(=O)c2ccnc(C(F)(F)F)c2)cc1-c1cc(OCCO)nc(N2CCOCC2)c1,binding,1 µM,remaining binding,100%
CC(C)S(=O)(=O)c1ccc2nccc(Nc3ccc4sc(C5CCCC5)nc4c3)c2c1,"enzyme activity, inhibitor",1 µM,activity vs control,110%
Cc1cc(O)c(-c2ccc([C@@H](C)CN(C)C)cc2)c2c1[nH]c(=O)c1sccc12,"enzyme activity, inhibitor",0.1 µM,inhibition,-5.29%
C=CC(=O)N1CCC([C@@H]2CCNc3c(C(N)=O)c(-c4ccc(Oc5ccccc5)cc4)nn32)CC1,"enzyme activity, inhibitor",1 µM,inhibition,1%
CCCCC(=O)Nc1ccc(-c2ccc3ncn(CCC)c(=O)c3c2)cn1,"binding, competition with immobilised ligand",0.5 µM,remaining binding,98%
